FN deposit inh – fibronectin deposition inhibition. AH1F fibroblasts, Alexa488-fibronectin deposition fluorescence, overnight. inhibition, % at 12.6 µM. 0.086% of 350,000 active. AID 743247;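 active = mean inhibition across replicates of 30% or more, regardless of how many single replicates reach that level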
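test system = AH1F fibroblasts assembling fluorescent fibronectin matrix | quantity = 10000 AH1F cells per well | buffer or medium = DMEM plus 2% serum, read in PBS | doses = single dose, pinned | incubation = 1 h cell attachment, overnight exposure to compound and label | detection = fluorescence at 485 nm excitation, 525 nm emission | read-out basis = inhibition from reduced deposited-fibronectin fluorescence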
E-sel inducer – E-selectin induction on HUVECs. 0.37% of 260,000 active. activation, % at 7.58 µM. HUVEC E-selectin immunofluorescence imaging; normalized: neutral wells 0, TNF-alpha wells 100. P16581. AID 686992;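 active = mean E-selectin-positive cell signal at least 10% of the positive control, reached in at least 60% of replicates, without over 20% cell loss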
Target sequence (P16581 whole entry, looked up): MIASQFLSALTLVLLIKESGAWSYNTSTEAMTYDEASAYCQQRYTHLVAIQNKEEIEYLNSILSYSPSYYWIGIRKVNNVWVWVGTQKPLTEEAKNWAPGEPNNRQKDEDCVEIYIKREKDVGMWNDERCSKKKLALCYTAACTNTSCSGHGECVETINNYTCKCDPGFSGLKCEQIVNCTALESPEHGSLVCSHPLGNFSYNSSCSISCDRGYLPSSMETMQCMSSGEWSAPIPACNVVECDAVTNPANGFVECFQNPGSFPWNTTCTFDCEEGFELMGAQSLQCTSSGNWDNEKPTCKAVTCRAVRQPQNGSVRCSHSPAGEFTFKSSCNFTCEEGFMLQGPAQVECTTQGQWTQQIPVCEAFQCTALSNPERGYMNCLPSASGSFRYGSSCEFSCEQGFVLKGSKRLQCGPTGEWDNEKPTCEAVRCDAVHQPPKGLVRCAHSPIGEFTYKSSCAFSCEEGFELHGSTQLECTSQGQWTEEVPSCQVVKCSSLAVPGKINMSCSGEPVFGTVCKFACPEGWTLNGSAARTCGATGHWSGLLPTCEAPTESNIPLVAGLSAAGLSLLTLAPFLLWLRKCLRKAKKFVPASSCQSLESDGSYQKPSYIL
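Read-out basis: % PE-positive cells; Test system: HUVEC primary endothelial cells; Technique: immunofluorescence imaging; Dosing: single-point compound dose.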
SIRT5 block – inhibitors of human sirtuin-5 desuccinylase | inhibition, % at 15 µM | 1.1% of 330,000 active | Purified SirT5, succinyl-peptide AMC, trypsin-coupled fluorescence | Q9NXA8; in the data active = inhibition above about 15%
Ecoli rRNA inh – inhibitors of bacterial rRNA selective over humanized ribosomes | E. coli WT GFP vs humanized-ribosome RFP mutants, fluorescence, 24 h; active compounds read low; DMSO median 0, no signal -100 | GFP signal change (wild-type ribosome), % (no concentration beside the values) | AID 720706 | 1.6% of 350,000 active;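 active = significant combined selectivity score with lowered wild-type GFP, culture density cut under 30%, mutant RFP and density less affected; inactive = any of these conditions unmet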
Statin myotox sup – suppression of simvastatin myotoxicity | rescue of ATP level, % at 7.49 µM | AID 602340 | C2C12 myotubes + simvastatin, ATP luminescence, 48 h; scaled: DMSO 0, geranylgeraniol control 100 | 0.78% of 330,000 active;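 active = mean ATP rescue above about 67%, or every replicate alone reaching that limit, limit read from the data, passing the limit was not always enough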;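 note: myotubes were challenged with 10 µM simvastatin during compound exposure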
FGF22 binding – shifts melting point of recombinant human FGF22; recombinant FGF22 thermal shift, SYPRO orange fluorescence; percent of sucrose octasulfate shift, DMSO zero; activity (Tm shift, normalised), % at 9.99 µM; 1.5% of 340,000 active; AID 651658;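 active = mean Tm shift, scaled 0 neutral to 100 positive control, at about 1.3% or above, every replicate too, limit read from the data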
Each line names hits and unclear results; the compound was inactive in the other large screens. Hits are enriched below; roughly 4% of the tested compounds scored in any of these assays.

Cn1cccc1/C=C1\SC(=S)N(NC(=O)c2ccccc2O)C1=O	Ecoli rRNA inh -28.1 (no result: Statin myotox sup)
COC(=O)c1cccc(NC(=S)Nc2ccc(Cl)c(Cl)c2)c1	Ecoli rRNA inh -48 (no result: E-sel inducer, Statin myotox sup)
C[C@H](CO)N1C[C@H](C)[C@@H](CN(C)Cc2ccncc2)Oc2ccc(NS(=O)(=O)c3ccccc3)cc2C1=O	none (no result: E-sel inducer)
COc1ccc(S(=O)(=O)Nc2ccc3c(c2)C(=O)N([C@@H](C)CO)C[C@@H](C)[C@@H](CN(C)Cc2ccc(C(=O)Nc4ccccc4N)cc2)O3)cc1	E-sel inducer 34 (no result: FN deposit inh, Statin myotox sup)
Cc1ccccc1Nc1c([N+](=O)[O-])cncc1[N+](=O)[O-]	none
O=C(Cc1ccccc1Cl)Nc1cccc(S(=O)(=O)N2CCOCC2)c1	none (no result: Statin myotox sup)
O=C(NC(NC(=O)c1ccccc1)c1cccc([N+](=O)[O-])c1)c1ccccc1	none (no result: E-sel inducer, SIRT5 block, Ecoli rRNA inh, Statin myotox sup, FGF22 binding)
CC(C)C[C@H](NC(=O)C1CCN(C(=O)[C@H](Cc2ccccc2)NC(=O)OC(C)(C)C)CC1)C(=O)O	E-sel inducer inconclusive, SIRT5 block 22.4
Cc1nc2sc3c(NCc4ccco4)ncnc3c2c2c1COC(C)(C)C2	none (no result: FN deposit inh, E-sel inducer, SIRT5 block, Ecoli rRNA inh, FGF22 binding)
CCOc1ccc(NC(=S)N2CCN(C/C=C/c3ccccc3)CC2)cc1	Ecoli rRNA inh -28 (no result: FN deposit inh, E-sel inducer, Statin myotox sup)
O=C(C[C@H]1CC[C@H]2[C@@H](COC[C@@H](O)CN2Cc2cccc(Cl)c2)O1)NCC1CCCCC1	none (no result: SIRT5 block)
Cn1c(=S)[nH]c2sc3c(c2c1=O)CCC(C(C)(C)C)C3 (centres undefined)	SIRT5 block 35.3 (no result: E-sel inducer, Statin myotox sup)
Cc1ccc(S(=O)(=O)N(C)C[C@H]2Oc3ccc(NC(=O)CCCN(C)C)cc3C(=O)N([C@H](C)CO)C[C@H]2C)cc1	E-sel inducer 282
COc1cc2[nH]c(=S)nc(NCCc3ccc(S(N)(=O)=O)cc3)c2cc1OC	none (no result: E-sel inducer, Statin myotox sup)
C[C@H]1CN([C@@H](C)CO)C(=O)c2cc(-c3cccc(C#N)c3)cnc2O[C@H]1CN(C)C(=O)C1CCC1	none (no result: FN deposit inh)
N#C[C@@H]1[C@H](c2ccccc2)[C@@H](CO)N1C(=O)Cc1ccccn1	none
Nc1ccccc1SC(CC(=O)c1ccccc1)c1ccc([N+](=O)[O-])cc1 (centres undefined)	Ecoli rRNA inh -20 (no result: FN deposit inh)
COc1ccccc1NC(=O)CSC1=NC(=O)C(NC(C)=O)C(=O)N1 (centres undefined)	none (no result: FN deposit inh, E-sel inducer, SIRT5 block, Ecoli rRNA inh, FGF22 binding)
Cc1cc(S(=O)(=O)Nc2ccc(C(=O)NCC3(N(C)C)CCCCC3)cc2)ccc1F	none
COc1ccc(N(CN2C(=O)c3ccccc3C2=O)C(=O)COc2ccc(Cl)cc2Cl)cc1	none (no result: E-sel inducer)
C[C@H]1CN([C@@H](C)CO)C(=O)CCCn2cc(nn2)CO[C@H]1CN(C)C(=O)CCC(F)(F)F	none (no result: SIRT5 block, FGF22 binding)
CCOC(=O)Cc1csc(NC(=O)c2cccc(OC)c2)n1	none (no result: E-sel inducer, SIRT5 block, Ecoli rRNA inh, FGF22 binding)
COc1ccc(OCCCC(=O)Nc2nc(C)c(C(C)=O)s2)cc1	none (no result: FN deposit inh, E-sel inducer, Statin myotox sup)
Cc1ccc2c(c1)c1c3n2CCN(C(=O)CCl)C3CCC1 (centres undefined)	none
COC(=O)C[C@@H]1CC[C@@H]2[C@H](COc3ccc(NC(=O)Nc4cccc(C)c4)cc3C(=O)N2C)O1	none
O=C1CC[C@@H](CN(Cc2ccccc2)Cc2cn[nH]c2-c2cc3ccccc3o2)N1	Ecoli rRNA inh -24.4 (no result: Statin myotox sup)
CCC(=O)N1CC2(CCN(Cc3ccccc3Cl)CC2)c2c([nH]c3cc(OC)ccc23)[C@@H]1CO	none (no result: Statin myotox sup)
C[C@@H]1CN([C@@H](C)CO)C(=O)c2cc(NC(=O)Cc3cn(C)c4ccccc34)ccc2O[C@@H]1CN(C)S(C)(=O)=O	none (no result: FN deposit inh)
C[C@H]1CN([C@@H](C)CO)C(=O)c2cccc(NC(=O)Nc3ccc(F)cc3)c2O[C@H]1CN(C)S(C)(=O)=O	none (no result: FN deposit inh, E-sel inducer)
O=C(c1ccco1)N(Cc1ccco1)c1ccc(O)cc1	Statin myotox sup 118.4 (no result: FN deposit inh, E-sel inducer, SIRT5 block, Ecoli rRNA inh, FGF22 binding)
O=C(/C=C/c1ccccc1[N+](=O)[O-])N1CCN(c2ccc(F)cc2)CC1	Ecoli rRNA inh -30 (no result: E-sel inducer, Statin myotox sup)
CC(=O)Nc1ccc2c(c1)Cc1cc(N3C(=O)C=CC3=O)ccc1-2	Ecoli rRNA inh -28
O=C1C2C3CC(C(Br)C3Br)C2C(=O)N1c1nccs1 (centres undefined)	none (no result: SIRT5 block, Statin myotox sup)
CCCOc1ccc(N2C(=O)CC(SCCc3nc4ccccc4[nH]3)C2=O)cc1 (centres undefined)	Ecoli rRNA inh -31 (no result: Statin myotox sup)
Cc1ccc(NC(=O)COc2cccc(/C=C3\SC(=S)N(CCC(=O)O)C3=O)c2)cc1Cl	SIRT5 block 27
O=C(Nc1cccc(Cl)c1)N1C[C@@H]2[C@H](c3ccccc31)[C@@H](CO)N2C(=O)c1cccnc1	Ecoli rRNA inh -50.6 (no result: FN deposit inh, FGF22 binding)
CC(=O)NC1C(=O)N=C(SCC(=O)Nc2ccc(C(F)(F)F)cc2Cl)NC1=O (centres undefined)	FGF22 binding 44.3 (no result: Statin myotox sup)
CO[C@@H]1CN(C)C(=O)c2ccc(NC(C)=O)cc2OC[C@@H](C)N(C(=O)Nc2ccccc2F)C[C@H]1C	none
CCc1nc2ccc(C(=O)Nc3cc(-c4ccccc4)ccc3OC)cn2c1N(C)Cc1nccs1	FGF22 binding 43 (no result: SIRT5 block)
Cc1nc(-c2ccc(C(=O)Nc3ccc(F)cc3)cc2)cs1	FGF22 binding 43.2
CN(CC(=O)Nc1ccc(F)cc1)C(=O)CSc1nc2ncc(Cl)cc2[nH]1	FGF22 binding 43.0 (no result: Statin myotox sup)
CCOc1ccc(N2C(=O)/C(=C\c3ccc(OC)c(O)c3)S(=O)(=O)C2c2cccc([N+](=O)[O-])c2)cc1 (centres undefined)	none (no result: E-sel inducer, Statin myotox sup)
CO[C@@H]1CN(C)C(=O)c2cc(NS(C)(=O)=O)ccc2OC[C@H](C)N(Cc2nccs2)C[C@@H]1C	none
Nc1c(/C=C2/C=CC(=O)C(O)=C2)c(=O)nc2sc(CC(=O)N3CCCCC3)nn12	SIRT5 block 43 (no result: E-sel inducer)
CCC(=O)N1CCc2cc(Br)cc(S(=O)(=O)N3CCCC(C(=O)NC(C)(C)C)C3)c21 (centres undefined)	FGF22 binding 43 (no result: E-sel inducer)
CCN(CC)S(=O)(=O)c1cccc(NC(=O)c2ccc(SC)cc2OC)c1	Ecoli rRNA inh -25.1
Cc1ccccc1CNS(=O)(=O)c1ccccc1[N+](=O)[O-]	Ecoli rRNA inh -28 (no result: FN deposit inh, E-sel inducer, Statin myotox sup)
O=C(/C=C/c1ccccc1)NC1CC2CCC1C2 (centres undefined)	none (no result: E-sel inducer, SIRT5 block, Ecoli rRNA inh, Statin myotox sup, FGF22 binding)
